High-throughput results (PubChem BioAssay)
5HT1E antag: blocks the human 5-HT1E serotonin receptor. CHO 5-HT1E Ga15 NFAT-bla reporter, FRET, antagonist. hit rate 0.99% among 65,000. P28566. inhibition, % at 6 µM;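 active means inhibition above a set limit, the mean inhibition across every tested compound plus 3 SD, cut at about 29% in these data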;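 further: signal is the 460 over 535 nm emission ratio of beta-lactamase substrate; 0% = agonist plus DMSO wells and 100% = wells without agonist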
Target sequence (P28566 whole entry, looked up): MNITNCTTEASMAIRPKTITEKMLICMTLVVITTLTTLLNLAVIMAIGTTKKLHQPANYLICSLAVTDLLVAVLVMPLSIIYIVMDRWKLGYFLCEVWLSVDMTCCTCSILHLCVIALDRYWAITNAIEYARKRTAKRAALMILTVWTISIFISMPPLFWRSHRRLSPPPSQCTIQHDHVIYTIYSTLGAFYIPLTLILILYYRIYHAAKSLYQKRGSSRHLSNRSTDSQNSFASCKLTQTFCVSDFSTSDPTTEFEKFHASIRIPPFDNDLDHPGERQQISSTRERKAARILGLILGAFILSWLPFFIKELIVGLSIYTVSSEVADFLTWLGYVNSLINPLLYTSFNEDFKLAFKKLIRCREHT
HTR1A agonist: activates the human 5-HT1a serotonin receptor. activation, % at 10 µM. AID 567. P08908. hit rate 0.56% among 65,000. CHO 5-HT1a Ga15 NFAT-bla reporter, FRET ratio; 0% basal, 100% maximal reference agonist;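 active means activation above the screen-wide mean activation plus 3 SD, cut at about 19% in these data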;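 further: 0% = DMSO wells and 100% = 5-CT at EC100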
HEK293 NFkB inh: inhibitors of the PMA/ionomycin-induced NF-kB reporter in HEK293 cells; HEK-293 NF-kB luciferase reporter, luminescence; inhibition, % at 3 µM; hit rate 0.21% among 62,000; AID 465;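 active means inhibition above the mean of all tested compounds plus 3 SD, cut at about 40% in these data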;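 further: 0% = stimulated DMSO wells and 100% = 10 µM reference inhibitor 5653914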
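System: NF-kB luciferase reporter HEK-293 cells | Replication: Single test | Control set: DMSO vs reference inhibitor | Evaluation: % inhibition | Schedule: 1 h pretreatment, 16 h stimulation, 37 °C | Probe or stimulus: PMA with ionomycin | Compound dosing: One dose, 3 µM | Detection: Luciferase luminescence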
HTR1E agonist: agonists of human 5-HT1E serotonin receptor; P28566; AID 574; CHO 5-HT1E Ga15 NFAT-bla reporter, FRET; 0% DMSO wells, 100% control agonist wells; hit rate 0.69% among 65,000; activation, % at 6 µM;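 active means activation above a set limit, the screen-wide mean activation plus 3 SD, cut at about 8.5% in these data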;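 further: 100% = positive control agonist at 1 µM giving full maximal response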
5HT1a antag: 5-HT1a (human) receptor antagonism; inhibition, % at 10 µM; AID 612; hit rate 0.68% among 62,000; CHO 5-HT1a Ga15 NFAT-bla reporter, antagonist mode; P08908;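 active means inhibition above the mean of all tested compounds plus 3 SD, cut at about 43% in these data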;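 further: receptor stimulated by 5-CT agonist at 100 nM near EC80; beta-lactamase reporter measured by ratiometric fluorescence of a cleavable substrate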
Jurkat tox 60K: cytotoxic compounds reducing Jurkat cell viability | Jurkat E6.1 viability, ATP luminescence, 48 h | inhibition, % at 4 µM | hit rate 1.2% among 56,000;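 active means inhibition above the mean inhibition of all tested compounds plus 3 SD, cut at about 28% in these data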
Numbers without * were called inactive; x = no result shown. An excerpt weighted towards active compounds, which were near 3.3% of everything screened.

SMILES	5HT1E antag	HTR1A agonist	HEK293 NFkB inh	HTR1E agonist	5HT1a antag	Jurkat tox 60K
NS(=O)(=O)c1ccc(CCNC(=O)COC(=O)C2CCCN2C(=O)c2cccs2)cc1 (centres undefined)	4	-1	6	0	2	-2
CCNc1nc(SCc2ccccc2)nc(N2CCOCC2)n1	36*	1	18	0	8	-2
COc1cc(-c2nnc3n2N=C(c2ccccc2)CS3)cc(OC)c1OC	51*	-1	35	0	2	52*
COc1ccc(NS(=O)(=O)c2cc(C)ccc2NC(=O)c2cc(C)oc2C)cc1	61*	0	38	0	63*	90*
CCCCCNC(CC(=O)Nc1ccc(OC)cc1)C(=O)O (centres undefined)	5	-2	4	-1	-14	-3
CCCCOc1ccc(-c2nnn(CC(=O)NCc3ccco3)n2)cc1	29*	-3	-15	0	35	18
CC1=C(C(=O)OCC(C)C)C(c2cccc(F)c2)N2C(=O)C(C)SC2=N1 (centres undefined)	12	0	1	14*	5	-2
CCN1CCN(S(=O)(=O)c2cc(OCC(=O)NC3CCCCC3)c(C)cc2Cl)CC1	4	-2	24	-1	6	53*
Cc1nn(-c2nc3ccccc3s2)c(C)c1Oc1ccccc1O	-10	-4	-6	0	-12	28*
CN(C)CCOc1ccccc1Cc1ccccc1	-7	2	x	16*	x	x
COc1ccccc1C(=O)N1CCc2ccccc21	-1	-4	1	20*	7	-4
O=c1nc(-c2ccccc2)c2ccccc2[nH]1	-7	-1	22	0	-2	-1
O=c1c(-c2ccccc2)[n+]([O-])c2ccccc2n1O	-11	-5	7	1	-1	-4
COc1ccc(-c2cc(C(F)(F)F)nc(N3CCCCC3)n2)cc1OC	-6	7	16	1	11	x
CCCn1c(CN(C)Cc2ccccc2)nc2c1c(=O)n(C)c(=O)n2C	3	0	22	0	10	x
Cc1onc(-c2ccccc2)c1C(=O)Nc1sc2c(c1C#N)CCC2	-3	-1	8	-1	6	49*
O=C(CN(Cc1ccc(F)cc1)C(=O)Cn1nnc2ccccc21)NCC1CCCO1 (centres undefined)	-4	-2	-11	-1	5	-2
Cc1nn(-c2ccccn2)c2c1C(c1ccsc1)C1=C(CCCC1=O)N2 (centres undefined)	35*	2	10	0	-6	4
COc1cccc(C(c2nnnn2Cc2ccco2)N2CCN(c3cccc(C)c3C)CC2)c1OC (centres undefined)	-22	3	27	2	52*	0
COCCNC(=O)CN(C(=O)CCC(=O)Nc1nccs1)c1ccccc1OC	1	0	-10	0	8	-5
COc1ccc(N2CCN(CCNC(=O)CCS(=O)(=O)c3cccc4nsnc34)CC2)cc1	0	-1	16	-1	13	x
COc1ccc(CCNc2ncnc3c2oc2ccccc23)cc1OC	12	0	37	0	5	84*
O=C(CSc1nnc(-c2ccc(S(=O)(=O)N3CCCC3)cc2)o1)NCc1ccco1	1	-4	14	0	12	4
Cc1cc(NCCN2CCOCC2)n2nc(C)c(-c3ccc(Cl)cc3)c2n1	32*	3	14	1	-2	3
O=C(Cn1cccc1C(=O)c1ccccc1)NCc1cccs1	4	-2	12	29*	6	-1
SMILES	5HT1E antag	HTR1A agonist	HEK293 NFkB inh	HTR1E agonist	5HT1a antag	Jurkat tox 60K
Cn1nc(CC(=O)Nc2ccc3c(c2)OCCO3)c2ccccc2c1=O	2	-1	32	-1	14	95*
CCCOc1ccc2nc(NC(=O)OC)[nH]c2c1	73*	-2	x	0	x	x
c1ccc(Cn2nnc3c(Nc4ccc5c(c4)OCO5)nc(C4CC4)nc32)cc1	0	22*	31	2	20	11
CCCCc1ccc(C2C(C#N)=C(N)SC(N)=C2C#N)s1	5	-5	6	0	8	-4
O=C(NC1=NCCS1)C1COc2ccccc2O1 (centres undefined)	-3	-3	58*	0	5	7
C=C(C)Cn1c(CCCNC(=O)CCC)nc2ccccc21	8	-5	8	0	11	x
COC(=O)c1ccc(CSc2nnc(SCc3ccc(C(=O)OC)o3)s2)o1	3	-1	15	-1	12	1
c1nc(N2CCOCC2)c2c3c(sc2n1)CCCC3	12	-2	13	1	-1	0
COc1ccc(-c2nc(C#N)c(NCc3ccccc3Cl)o2)cc1OC	22	4	17	0	16	-2
CCOc1ccccc1NC(=O)CCSc1nc2n[nH]c(C)c2c(=N)n1-c1ccccc1Cl	24	6	14	2	-5	x
COc1cc(NS(=O)(=O)c2ccc(Br)cc2)c(OC)cc1NC(=O)c1ccco1	6	3	11	1	8	-3
O=C(c1cc(-c2cccnc2)nc2ccc(Br)cc12)N1CCC2(CC1)OCCO2	4	0	-1	0	-3	-4
C=CCn1cnc2c(c1=O)c1nc3ccccc3nc1n2-c1ccc(Cl)cc1	-1	1	x	0	x	x
COc1ccccc1OCC(O)Cn1c(=N)n(Cc2ccccc2)c2ccccc21 (centres undefined)	-14	-2	1	0	42	x
O=C(CCC1CCCC1)N1CCN(C(=O)COc2ccccc2)CC1	4	1	11	0	-6	-3
CCc1nnc(NC(=O)CSc2nnc(COc3ccccc3C)o2)s1	6	1	26	8.9*	-6	-7
CCCCCOC(=O)c1[nH]c2c(c1C)C(=O)CC(c1ccco1)C2 (centres undefined)	82*	1	38	-1	66*	101*
O=c1c2ccccc2nc(SCc2nc(-c3ccccc3)no2)n1-c1ccc(F)cc1	-2	20*	20	0	13	2
O=C(Nc1ccc(OC(F)F)c(Cl)c1)Nc1ccc2c(c1)OCO2	9	-2	3	0	61*	-2
Cn1ncc2c(Nc3ccccc3Br)ncnc21	4	-4	x	0	x	x
COc1ccc(OC)c(C2=Nn3c(nnc3-c3cc(OC)c(OC)c(OC)c3)SC2)c1	44*	3	33	3	14	4
COc1ccc(C2(C(=O)NCCCN3CCOCC3)CCOCC2)cc1	3	-2	7	1	-1	5
Cc1onc(-c2ccccc2Cl)c1C(=O)N1CCN(c2cccc(Cl)c2)CC1	29*	1	29	1	30	61*
N#C/C(=C(/O)COC(=O)c1ccc2c(c1)OCCO2)c1nc2ccccc2[nH]1	5	-3	9	1	0	1
